This is a sample that favours compounds with a hit; in the whole collection about 5.8% have one here.
WT yeast gro inh: growth inhibition of WT yeast, mitochondrial fusion screen; mitochondrial fusion phenotypic screen, WT strain; inhibition, % at 10 µM; hit rate 2.1% among 190,000; AID 1362; in the data active = inhibition above about 58%; tested in S. cerevisiae
KCC2 mod: modulators of human KCC2 chloride dependent transport. KCC2 cells, thallium flux FluoZin-2 fluorescence. AID 1456. Q9H2X9. B-score of Tl+ flux slope (higher = more flux/activation; lower = inhibition) at 10 µM. hit rate 2.2% among 190,000;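 active = thallium flux slope and its plate-corrected score both differing from the plate sample mean at a set confidence after two filtering rounds, in either direction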;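 note: slope of fluorescence scaled to starting intensity during 10 to 20 s after thallium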
ROMK mod: modulates human ROMK potassium channel activity; Tet-inducible ROMK, thallium flux fluorescence; actives lie on both sides; hit rate 2% among 130,000; B-score at 10 µM; P48048;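 active = signal ratio slope over the read window, or its plate-corrected B-score, at least 3 SD from the plate mean, either direction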;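 note: B-score of the F/F0 ratio slope over 7 to 12 s after thallium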
p47phox inh: p47phox (human) inhibition; AID 1274; P14598; inhibition, % at 24.7 µM; p47phox/p22phox peptide binding, fluorescence polarization, 2 h; hit rate 0.53% among 220,000;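 active = inhibition above about 30%, limit read from the data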;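 note: 0% = p47phox with labelled peptide and 100% = labelled peptide alone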
RBBP9 inhibitor: human RBBP9 hydrolase inhibition. O75884. recombinant RBBP9, FP-Rh probe fluorescence polarization. inhibition, % at 7.94 µM. hit rate 0.2% among 220,000;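 active = inhibition above the campaign mean of all tested compounds plus 3 SD, cut at about 14% in these data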;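 note: plate controls were DMSO wells with RBBP9 for no effect and wells lacking RBBP9 protein for full effect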
Target sequence (O75884 whole entry, looked up): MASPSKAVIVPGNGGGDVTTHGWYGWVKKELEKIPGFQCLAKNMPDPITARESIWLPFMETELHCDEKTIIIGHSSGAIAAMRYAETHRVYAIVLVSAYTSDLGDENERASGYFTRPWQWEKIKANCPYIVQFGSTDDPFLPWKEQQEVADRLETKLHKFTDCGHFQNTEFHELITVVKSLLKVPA
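Measured by – fluorescence polarization · Test system – RBBP9 protein · Input – 2.5 µM RBBP9 dispensing solution, before mixing · Measure – percent inhibition from mP, scaled between DMSO and no-protein wells · Benchmarks – DMSO-treated enzyme wells and wells lacking RBBP9 · Times – preincubation 30 min plus labeling 45 min at 25 °C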
14-3-3 Bad PPI: disrupts binding of bovine 14-3-3 zeta to phospho-Bad peptide | P63103 | TR-FRET 14-3-3zeta/Dy647-pBad peptide displacement, 1 h | inhibition, % at 21.7 µM | hit rate 0.71% among 220,000 | AID 781;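 active = inhibition above about 70%, limit read from the data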;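 note: 0% = full 14-3-3 plus peptide FRET controls and 100% = background without 14-3-3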
Target sequence (P63103 whole entry, looked up): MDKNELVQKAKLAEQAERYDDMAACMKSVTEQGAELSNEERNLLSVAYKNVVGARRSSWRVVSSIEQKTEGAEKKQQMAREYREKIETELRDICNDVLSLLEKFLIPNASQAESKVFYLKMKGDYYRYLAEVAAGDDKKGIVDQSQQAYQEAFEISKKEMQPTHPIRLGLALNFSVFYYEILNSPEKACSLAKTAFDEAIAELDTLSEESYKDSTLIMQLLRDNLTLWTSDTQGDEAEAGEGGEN
KCC2 secondary: KCC2 (human) modulation, secondary assay | shares compounds with KCC2 mod | HEK293-KCC2, thallium flux, FluoZin2 fluorescence; stronger effect = higher value | normalised thallium flux (F/F0 slope) at 10 µM | hit rate 15% among 3,700;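 active = thallium flux slope above the same plate's solvent-only control mean plus 3 SD; inconclusive = the two replicate wells disagree; inactive = no significant difference from solvent-only control wells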
KCC2 bumet counter: bumetanide-insensitive thallium flux in KCC2 cells with ouabain, counter-screen. normalized thallium flux at 10 µM. HEK293-KCC2 + bumetanide/ouabain, thallium flux FluoZin2; stronger effect = higher value. AID 1714. shares compounds with KCC2 mod. hit rate 49% among 3,700;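 active = thallium entry rate above the same plate's blocked-transporter control wells by more than 3 SD; inconclusive = the two repeat wells disagree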;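 note: raw slope of fluorescence over initial fluorescence between 10 and 20 s after thallium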
KCC2 sec2: KCC2 (human) modulation, second secondary assay. shares compounds with KCC2 mod. HEK293-KCC2, thallium flux FluoZin2 fluorescence; actives lie on both sides; F/F0 rise rate, 10–20 s post-thallium. normalized thallium flux at 10 µM. hit rate 23% among 3,700. AID 1715;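 active = thallium flux slope more than 3 SD above or below the plate's solvent-only control mean, mostly below; inconclusive = the two repeat wells disagreed; inactive = no significant shift from solvent-only controls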;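 note: raw slope with 0.1% DMSO as baseline and bumetanide as block control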
HEK counter1: parental HEK flux effect, counter-screen; thallium flux rate (normalised fluorescence) at 10 µM; AID 1716; shares compounds with KCC2 mod; hit rate 46% among 3,700; HEK293 parental cells, thallium flux FluoZin2, ouabain; baseline-ratio fluorescence slope, 10–20 s after thallium;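 active = thallium flux rate significantly above the same plate's solvent-only control wells, beyond their mean plus 3 SD; inconclusive = the two replicate wells gave conflicting results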
KCC2 retest ouab: KCC2 (human) modulation, ouabain retest. shares compounds with KCC2 mod. HEK293-KCC2, thallium flux FluoZin2 fluorescence; bidirectional: low = inhibitor, high = activator. raw Tl+ flux slope (below DMSO = inhibition, above = activation) at 10 µM. hit rate 48% among 3,700;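 active = thallium flux slope beyond 3 SD from same-plate DMSO control mean in most replicates, usually higher, sometimes lower; inconclusive = repeat tests gave conflicting results; inactive = no significant difference from controls in most replicates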;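 note: slope of initial-normalized fluorescence between seconds 10 and 20 after thallium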
HEK293 Tl flux2: acts in parental HEK cells, second KCC2 counter-screen; shares compounds with KCC2 mod; HEK293 parental, thallium flux FluoZin-2 fluorescence slope; thallium flux slope at 10 µM; hit rate 33% among 3,700; AID 1718;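 active = thallium flux slope above the same plate's solvent-control mean plus 3 SD in both duplicate wells; inconclusive = duplicate wells that disagreed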;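 note: run without ouabain in cells lacking the KCC2 cotransporter; slope of fluorescence scaled to its starting value between 10 and 20 s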
Starred values were filed as active, the others as inactive; ? = inconclusive; / = no result given.

SMILES	WT yeast gro inh	KCC2 mod	ROMK mod	p47phox inh	RBBP9 inhibitor	14-3-3 Bad PPI	KCC2 secondary	KCC2 bumet counter	KCC2 sec2	HEK counter1	KCC2 retest ouab	HEK293 Tl flux2
Cc1cc(C)n(-c2nc(SCC(=O)O)c3c4c(sc3n2)COC(C)(C)C4)n1	/	1.8	/	-9	-4	-9	/	/	/	/	/	/
O=C1c2ccccc2C(Nc2ccc(S(=O)(=O)N3CCCCC3)cc2)N1Cc1ccco1 (stereo unspecified)	-3	-5.1*	/	-21	-9	5	0.0068	0.0043	?	0.0062*	0.014*	0.0098
CC(=O)Nc1ccc(S(=O)(=O)N(C)CC(=O)OCC(=O)N2CCc3ccccc32)cc1	-2	-3.8*	0.69	3	2	-7	0.0067	0.0065	0.029	?	0.02*	?
CC(C)(C)OC(=O)C(C)(C)O/N=C(\C(=O)O)c1csc(N)n1	-1	-0.17	0.57	-1	2	3	/	/	/	/	/	/
COc1ccc(/C=C/C(=O)Oc2cc(O)cc(O)c2)cc1	/	-0.58	0.074	-6	-5	1	/	/	/	/	/	/
COc1ccc(-c2csc(NC(=O)c3cccs3)c2C(=O)O)cc1OC	-8	-3.7*	/	-12	3	-4	0.0076	0.0065	0.036	0.0036	0.016*	0.012
Cc1cccc(/C=N/n2c(-c3ccco3)n[nH]c2=S)c1	/	17*	0.21	-6	3	-7	0.012*	0.068*	0.031	0.016*	0.04*	0.011*
CCOc1ccc2nc(NC(=O)Nc3ccccc3)sc2c1	-23	/	-0.58	-8	-4	0	/	/	/	/	/	/
Cc1ccc(NC(=O)C(C)Sc2nc(=O)cc(N)n2-c2ccccc2)cc1 (stereo unspecified)	2	/	1.6	1	-1	-8	0.0084	0.0065	0.032	0.004	0.018	0.011
CCOC(=O)N1CCN(C(=O)c2ccc3c(=O)n(-c4cc(OC)ccc4OC)c(=S)[nH]c3c2)CC1	2	0.2	-0.29	-3	-1	-3	/	/	/	/	/	/
CCCCn1c(SCC(=O)NCc2ccccc2)nc2ccc(N3CCOCC3)cc2c1=O	7	4*	0.0056	5	-5	-13	0.007	0.016*	0.034	0.011*	?	?
COc1ccc(CNC(=O)CSc2ncn[nH]2)cc1	-6	/	/	-7	-5	-2	/	/	/	/	/	/
COc1ccc2nc(NC(=O)CNS(=O)(=O)c3cccs3)sc2c1	16	/	0.23	-19	-5	-8	0.01	0.0065	0.031	0.0077	?	?
O=[N+]([O-])c1ccc(N/N=C/c2sc(N3CCOCC3)nc2-c2ccccc2)c(S(=O)(=O)Nc2ccc(Cl)cc2)c1	4	1.2	-0.1	-68	2	-3	/	/	/	/	/	/
Cc1ccc(S(=O)(=O)N2CCC(=O)N(C(COCc3ccccc3)Cc3ccccc3)CC2)cc1 (stereo unspecified)	49	-5.9*	-1.1	8	1	5	0.0091	0.0061	?	0.0072	0.015*	0.011
C[C@H]1CC[C@H]2C(=O)N3[C@H](c4cccc(N5CCCC5=O)c4)[C@@H](C)CC[C@H]3C(=O)N2[C@@H]1c1cccc(N2CCCC2=O)c1	-6	4.9*	0.55	2	-5	-8	0.0066	0.005	?	0.0077	0.018	0.011
COc1ccc(C2CCCN2C(=O)c2cccs2)cc1 (stereo unspecified)	-10	-0.033	/	-8	-5	9	/	/	/	/	/	/
COc1ccc(NS(=O)(=O)c2ccc(NC(=S)NC(=O)/C=C/c3ccccc3)cc2)nn1	-4	-0.072	/	-24	-11	-1	/	/	/	/	/	/
O=C(COc1ccc([N+](=O)[O-])cc1)NNC(=S)NC(=O)c1ccc(Br)cc1	70*	6*	-1.6	-4	-9	-13	?	0.029*	0.03	0.018*	0.027*	?
COc1ccc(OCC(=O)NC(=S)NNC(=O)COc2ccc(Br)cc2Cl)cc1	19	13*	0.97	-6	5	-20	0.011	0.026*	0.033	0.019*	0.026	0.013*
O=C(c1ccc(S(=O)(=O)N2CCc3ccccc3C2)cc1)N1CCCCC1	-3	-1.6	0.18	-10	-8	-12	/	/	/	/	/	/
C/C(=N\NC(=O)c1ccc(O)cc1)c1ccc2c(c1)Nc1ccccc1S2	6	-1.6	/	-35	-7	-5	/	/	/	/	/	/
C/C(=N\NC(=S)Nc1c(C)cccc1C)c1cc2ccccc2o1	49	8.6*	-0.014	-4	-6	-8	0.0064	0.012*	0.031	0.017*	?	0.013*
CCCc1oc2c(c(=O)c1CC)C(=O)CC(C)(C)C2	9	/	0.28	-1	2	-10	0.016	0.0046	0.028	?	0.015	0.011
O=C(CNC(=O)c1ccc(Br)o1)OCC(=O)c1cccc([N+](=O)[O-])c1	-12	-0.005	0.71	-9	-9	-11	/	/	/	/	/	/
SMILES	WT yeast gro inh	KCC2 mod	ROMK mod	p47phox inh	RBBP9 inhibitor	14-3-3 Bad PPI	KCC2 secondary	KCC2 bumet counter	KCC2 sec2	HEK counter1	KCC2 retest ouab	HEK293 Tl flux2
Cc1cccnc1CN1CCN(C(=O)c2cc(COc3ccc4ncccc4c3)on2)CC1	10	/	-2.1	0	2	-5	0.0085	0.0066	?	0.0075	0.017*	0.01
Cc1n[nH]c(=S)n1/N=C/c1cccc(OCc2ccccc2)c1	49	16*	0.32	-11	-10	-7	0.017	0.027*	0.033	0.014*	0.022*	0.016*
CC1=CN2C(=N)/C(=C/c3ccc(Sc4ccc(C)cc4)o3)C(=O)N=C2S1	77*	16*	0.076	-32	-9	-4	0.0068	0.03*	?	0.042*	0.032*	0.021*
Cc1ccc(C)c(C(C)NC(=O)c2ccc(Br)o2)c1 (stereo unspecified)	14	-1.1	/	-138	-1	-6	/	/	/	/	/	/
CN1CCN(C(=O)c2cc(COc3c(F)cccc3F)on2)CC1c1ccccc1 (stereo unspecified)	79*	-4*	/	-4	-4	-10	0.0071	0.0047	0.033	0.0067	0.015*	0.012
CCOc1ccccc1-n1nnnc1SCc1nc2ccccc2s1	8	/	/	-41	2	14	0.015	?	0.024*	0.0058*	0.013*	0.0091
CC(C)(C)c1oc(C(=O)O)cc1CN1CCOCC1	/	-0.026	/	-3	4	13	/	/	/	/	/	/

Assay outcomes: PubChem, several laboratories
